Experimental data as given in ChEMBL document CHEMBL1158569, “Structure-activity relationships in a novel series of 7-substituted-aryl quinolines and 5-substituted-aryl benzothiazoles at the metabotropic glutamate receptor subtype 5” (Bioorg Med Chem, 2010).
pIC50, pKi: −log10 of the molar value. The source made the active and inactive calls. The calls are words filed in the database; no cut-off is given here.

Assays:
[1] = molecular target: Metabotropic glutamate receptor 4 (Homo sapiens) (UniProt Q14833); experiment: Inhibition of mGluR4 expressed in CHO cells at 10 uM; type: cell-based
[2] = molecular target: Metabotropic glutamate receptor 6 (Homo sapiens) (UniProt O15303); experiment: Inhibition of mGluR6 expressed in CHO cells at 10 uM; type: cell-based
[3] = molecular target: T1, Metabotropic glutamate receptor 5 (Rattus norvegicus, UniProt P31424); experiment: Displacement of [3HMPEP from rat cloned mGluR5 expressed in HEK293T cells by scintillation counting; type: cell-based, HEK-293T
Outline: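 Radioligand displacement with [3H]MPEP, run through the NIMH Psychoactive Drug Screening Program. Receptor source was rat brain membranes or HEK293-T cells transfected with cloned rat mGluR5 cDNA. Ki reported as ±SEM.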

[4] = molecular target: T1, Metabotropic glutamate receptor 5; experiment: Antagonist activity at rat mGluR5 expressed in HEK293A cells assessed as inhibition of glutamate-induced calcium flux preincubated for 140 secs before glutamate challenge by calcium fluorescence assay; type: functional, cell-based, HEK293-A
Outline: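 Functional read-out was receptor-induced intracellular calcium release, detected by calcium fluorescence. A kinetic imaging plate reader recorded calcium levels simultaneously in every well of 384-well plates. IC50 reported as ±SEM.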

[5] = molecular target: Metabotropic glutamate receptor 1 (Homo sapiens) (UniProt Q13255); experiment: Inhibition of mGluR1 expressed in CHO cells at 10 uM; type: cell-based
[6] = molecular target: Metabotropic glutamate receptor 8 (Homo sapiens) (UniProt O00222); experiment: Inhibition of mGluR8 expressed in CHO cells at 10 uM; type: cell-based
[7] = molecular target: Metabotropic glutamate receptor 2 (Homo sapiens) (UniProt Q14416); experiment: Inhibition of mGluR2 expressed in CHO cells at 10 uM; type: cell-based
[8] = molecular target: Glutamate NMDA receptor (Rattus norvegicus) (UniProt P35439+Q00959+Q00960+Q00961+Q62645+Q8VHN2+Q9R1M7); experiment: Displacement of [3H]MK801 from NMDA receptor in rat brain homogenate at 10 uM by scintillation counting; type: tissue-based
[9] = molecular target: Metabotropic glutamate receptor 5 (Rattus norvegicus) (UniProt P31424); conditions: HEK293-A, 0.0001 to 100 uM

Chain of Metabotropic glutamate receptor 4 (Homo sapiens) (Q14833 whole entry): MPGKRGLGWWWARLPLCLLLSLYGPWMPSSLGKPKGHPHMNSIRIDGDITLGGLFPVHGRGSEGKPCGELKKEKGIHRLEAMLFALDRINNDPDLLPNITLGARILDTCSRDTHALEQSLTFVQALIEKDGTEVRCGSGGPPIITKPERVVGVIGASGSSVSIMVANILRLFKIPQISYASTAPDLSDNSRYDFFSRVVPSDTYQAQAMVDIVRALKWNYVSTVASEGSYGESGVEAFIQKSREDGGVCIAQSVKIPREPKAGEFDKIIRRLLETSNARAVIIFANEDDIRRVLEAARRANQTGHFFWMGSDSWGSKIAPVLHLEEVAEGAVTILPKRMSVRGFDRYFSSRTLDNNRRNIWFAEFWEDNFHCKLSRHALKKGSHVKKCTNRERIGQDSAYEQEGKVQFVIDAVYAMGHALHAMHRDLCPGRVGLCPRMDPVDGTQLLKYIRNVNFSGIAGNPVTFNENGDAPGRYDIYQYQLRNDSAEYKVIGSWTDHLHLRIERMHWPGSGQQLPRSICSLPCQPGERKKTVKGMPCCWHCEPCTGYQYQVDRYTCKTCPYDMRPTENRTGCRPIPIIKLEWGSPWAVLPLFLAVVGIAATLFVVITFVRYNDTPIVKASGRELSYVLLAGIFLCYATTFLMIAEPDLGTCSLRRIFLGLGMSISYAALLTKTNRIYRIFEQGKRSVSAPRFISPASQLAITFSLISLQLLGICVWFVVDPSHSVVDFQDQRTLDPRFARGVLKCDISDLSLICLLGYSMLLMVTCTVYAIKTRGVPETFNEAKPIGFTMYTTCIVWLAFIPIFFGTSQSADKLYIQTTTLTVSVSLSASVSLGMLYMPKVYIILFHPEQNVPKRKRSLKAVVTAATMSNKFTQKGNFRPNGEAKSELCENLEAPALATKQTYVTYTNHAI
T1 sequence (P31424 whole entry): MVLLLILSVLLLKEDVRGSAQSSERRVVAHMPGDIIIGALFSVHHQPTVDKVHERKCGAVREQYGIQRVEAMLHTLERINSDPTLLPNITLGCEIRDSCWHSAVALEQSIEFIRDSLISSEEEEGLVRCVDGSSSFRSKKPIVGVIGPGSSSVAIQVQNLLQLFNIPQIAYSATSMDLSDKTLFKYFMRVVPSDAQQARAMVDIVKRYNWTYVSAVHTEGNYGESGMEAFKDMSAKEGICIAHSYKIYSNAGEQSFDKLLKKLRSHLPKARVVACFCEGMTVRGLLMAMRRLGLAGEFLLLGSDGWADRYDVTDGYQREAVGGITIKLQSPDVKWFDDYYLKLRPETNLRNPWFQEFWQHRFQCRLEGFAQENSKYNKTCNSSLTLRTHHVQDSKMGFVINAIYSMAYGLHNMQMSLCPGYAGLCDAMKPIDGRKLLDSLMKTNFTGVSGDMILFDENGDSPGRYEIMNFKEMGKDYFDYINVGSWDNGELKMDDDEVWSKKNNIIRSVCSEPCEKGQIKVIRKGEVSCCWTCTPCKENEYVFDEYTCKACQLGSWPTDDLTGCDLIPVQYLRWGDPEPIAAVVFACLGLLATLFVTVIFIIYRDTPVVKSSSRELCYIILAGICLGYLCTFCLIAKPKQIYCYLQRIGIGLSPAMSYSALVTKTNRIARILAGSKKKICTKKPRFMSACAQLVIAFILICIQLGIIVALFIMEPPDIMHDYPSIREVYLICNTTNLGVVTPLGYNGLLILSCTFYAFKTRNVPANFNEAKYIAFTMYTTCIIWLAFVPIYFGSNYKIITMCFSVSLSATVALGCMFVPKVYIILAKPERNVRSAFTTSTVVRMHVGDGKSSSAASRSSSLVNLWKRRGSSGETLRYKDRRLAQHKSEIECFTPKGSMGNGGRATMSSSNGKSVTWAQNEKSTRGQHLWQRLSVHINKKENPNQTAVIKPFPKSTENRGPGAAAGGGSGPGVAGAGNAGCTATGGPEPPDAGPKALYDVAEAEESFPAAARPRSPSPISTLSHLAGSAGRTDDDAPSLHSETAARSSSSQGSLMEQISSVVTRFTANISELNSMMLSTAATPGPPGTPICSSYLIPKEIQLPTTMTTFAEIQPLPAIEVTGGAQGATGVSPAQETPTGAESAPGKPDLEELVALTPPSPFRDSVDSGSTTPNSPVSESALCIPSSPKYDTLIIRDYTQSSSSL
Chain of Metabotropic glutamate receptor 2 (Homo sapiens) (Q14416 19-872 limits assumed): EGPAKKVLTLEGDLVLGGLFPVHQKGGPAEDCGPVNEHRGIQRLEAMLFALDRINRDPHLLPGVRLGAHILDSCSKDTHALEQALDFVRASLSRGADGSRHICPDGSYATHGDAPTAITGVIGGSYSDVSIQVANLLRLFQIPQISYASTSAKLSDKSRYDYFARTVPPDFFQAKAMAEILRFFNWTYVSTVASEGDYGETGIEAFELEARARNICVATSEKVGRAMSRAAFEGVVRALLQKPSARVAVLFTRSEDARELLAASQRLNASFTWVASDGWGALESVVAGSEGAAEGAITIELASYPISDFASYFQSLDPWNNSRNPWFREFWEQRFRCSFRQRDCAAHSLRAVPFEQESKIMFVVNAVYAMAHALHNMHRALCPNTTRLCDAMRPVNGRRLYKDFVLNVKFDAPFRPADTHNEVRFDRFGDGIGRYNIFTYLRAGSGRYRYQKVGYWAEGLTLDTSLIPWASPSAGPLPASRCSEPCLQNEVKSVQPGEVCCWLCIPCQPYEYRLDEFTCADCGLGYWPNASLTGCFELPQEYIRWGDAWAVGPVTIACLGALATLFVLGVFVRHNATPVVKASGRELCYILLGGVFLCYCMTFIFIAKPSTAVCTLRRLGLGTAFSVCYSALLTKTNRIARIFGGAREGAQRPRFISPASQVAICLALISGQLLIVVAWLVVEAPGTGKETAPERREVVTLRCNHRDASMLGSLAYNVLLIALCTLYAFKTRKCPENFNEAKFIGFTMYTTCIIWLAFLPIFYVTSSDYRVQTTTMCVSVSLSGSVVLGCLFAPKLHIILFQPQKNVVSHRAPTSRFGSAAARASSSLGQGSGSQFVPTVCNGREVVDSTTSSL
Chain of Metabotropic glutamate receptor 1 (Homo sapiens) (Q13255 19-1194 limits assumed): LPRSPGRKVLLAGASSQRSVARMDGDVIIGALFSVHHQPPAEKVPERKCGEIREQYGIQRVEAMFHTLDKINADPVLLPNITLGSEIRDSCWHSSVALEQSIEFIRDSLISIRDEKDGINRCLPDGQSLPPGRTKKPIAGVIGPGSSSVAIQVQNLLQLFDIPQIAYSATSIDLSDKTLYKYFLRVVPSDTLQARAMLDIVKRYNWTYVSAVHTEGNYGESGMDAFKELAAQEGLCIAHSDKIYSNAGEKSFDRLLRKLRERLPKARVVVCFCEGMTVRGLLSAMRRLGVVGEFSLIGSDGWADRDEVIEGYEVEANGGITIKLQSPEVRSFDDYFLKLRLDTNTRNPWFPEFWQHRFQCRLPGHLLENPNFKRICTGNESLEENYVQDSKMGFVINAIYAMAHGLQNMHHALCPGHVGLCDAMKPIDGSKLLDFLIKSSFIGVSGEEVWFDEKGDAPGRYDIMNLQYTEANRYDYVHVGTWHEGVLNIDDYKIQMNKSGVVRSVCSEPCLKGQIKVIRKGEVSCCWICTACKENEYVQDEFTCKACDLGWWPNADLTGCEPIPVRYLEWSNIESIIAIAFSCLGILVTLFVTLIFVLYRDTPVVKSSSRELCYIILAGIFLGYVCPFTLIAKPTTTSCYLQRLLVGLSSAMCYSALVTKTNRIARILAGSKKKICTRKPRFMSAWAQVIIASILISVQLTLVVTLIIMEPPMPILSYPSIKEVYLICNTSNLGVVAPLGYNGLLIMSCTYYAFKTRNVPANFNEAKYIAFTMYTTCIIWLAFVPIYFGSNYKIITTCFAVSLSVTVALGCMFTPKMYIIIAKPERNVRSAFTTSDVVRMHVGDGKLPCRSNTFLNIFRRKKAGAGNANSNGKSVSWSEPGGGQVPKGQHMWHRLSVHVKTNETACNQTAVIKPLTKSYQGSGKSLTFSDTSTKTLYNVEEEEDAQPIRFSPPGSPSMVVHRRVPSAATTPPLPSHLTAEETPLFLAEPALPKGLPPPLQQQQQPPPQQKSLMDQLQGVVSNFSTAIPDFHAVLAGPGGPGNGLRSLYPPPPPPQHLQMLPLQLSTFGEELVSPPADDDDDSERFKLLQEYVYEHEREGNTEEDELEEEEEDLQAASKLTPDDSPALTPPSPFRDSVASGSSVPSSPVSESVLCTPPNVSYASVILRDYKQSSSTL
Chain of Metabotropic glutamate receptor 6 (Homo sapiens) (O15303 whole entry): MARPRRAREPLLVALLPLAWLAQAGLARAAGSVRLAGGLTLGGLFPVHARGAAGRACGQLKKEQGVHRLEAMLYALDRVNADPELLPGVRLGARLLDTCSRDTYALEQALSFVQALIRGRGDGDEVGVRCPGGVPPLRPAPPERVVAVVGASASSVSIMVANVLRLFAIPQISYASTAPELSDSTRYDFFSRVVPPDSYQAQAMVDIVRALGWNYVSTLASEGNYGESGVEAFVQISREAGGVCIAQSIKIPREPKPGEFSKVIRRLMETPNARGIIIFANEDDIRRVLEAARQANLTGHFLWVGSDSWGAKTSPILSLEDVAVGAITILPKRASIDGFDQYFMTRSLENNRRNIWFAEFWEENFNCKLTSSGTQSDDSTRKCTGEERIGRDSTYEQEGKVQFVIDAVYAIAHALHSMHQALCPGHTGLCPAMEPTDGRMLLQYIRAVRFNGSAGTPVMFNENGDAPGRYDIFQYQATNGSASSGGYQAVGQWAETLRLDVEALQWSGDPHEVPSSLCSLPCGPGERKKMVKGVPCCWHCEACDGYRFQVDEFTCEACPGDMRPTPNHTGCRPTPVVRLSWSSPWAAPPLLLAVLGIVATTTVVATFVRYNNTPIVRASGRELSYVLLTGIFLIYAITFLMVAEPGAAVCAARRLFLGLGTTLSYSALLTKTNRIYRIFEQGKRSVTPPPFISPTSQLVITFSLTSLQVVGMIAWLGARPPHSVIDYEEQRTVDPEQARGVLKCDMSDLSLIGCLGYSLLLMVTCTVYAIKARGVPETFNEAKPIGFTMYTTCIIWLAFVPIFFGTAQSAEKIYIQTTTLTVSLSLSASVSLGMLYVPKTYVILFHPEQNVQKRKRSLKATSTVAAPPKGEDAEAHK

`COCOc1ccc(-c2ccc3ccc(C)nc3c2)cc1C#N` gave an inhibition [1] of less than 50%, an inhibition [2] of less than 50% and a pKi [3] of 6.22. For the same compound, the pIC50 [4] was 6.53, the inhibition [5] was less than 50% and the inhibition [6] was less than 50%. The inhibition [7] was less than 50% and the Activity [8] was “inactive”.

`Cc1ccc2ccc(-c3cnc(-c4ccccc4)c(C#N)c3)cc2n1` gave an inhibition [1] of less than 50%, an inhibition [2] of less than 50% and a pKi [3] of 7.01. It also gave a pIC50 [4] of 7.09, an inhibition [5] of less than 50% and an inhibition [6] of less than 50%. For the same compound, the inhibition [7] was less than 50% and the Activity [8] was “inactive”.

With `Cc1ccc2ccc(-c3ccc(OCc4ccccc4)c(C#N)c3)cc2n1` the inhibition [1] was less than 50%, the inhibition [2] was less than 50% and the pKi [3] was 5.98. It also gave a pIC50 [4] of less than 5.00, an inhibition [5] of less than 50% and an inhibition [6] of less than 50%. The inhibition [7] was less than 50% and the Activity [8] was “inactive”.

Compound `Cc1ccc2ccc(-c3ccc(-c4ccccc4)c(C#N)c3)cc2n1` has an inhibition [1] of less than 50%, an inhibition [2] of less than 50% and a pKi [3] of 7.01. For the same compound, the pIC50 [4] was 5.90, the inhibition [5] was less than 50% and the inhibition [6] was less than 50%. The inhibition [7] was less than 50% and the Activity [8] was “inactive”.

`Cc1nc(C#Cc2cccnc2)cs1` showed an inhibition [1] of less than 50%, an inhibition [2] of less than 50% and an inhibition [5] of less than 50%. For the same compound, the inhibition [6] was less than 50%, the inhibition [7] was less than 50% and the Activity [8] was “inactive”.

`Cc1ccc2ccc(-c3ccc(-c4cccnc4)c(C#N)c3)cc2n1` was tested, and the inhibition [1] was less than 50%, the inhibition [2] was less than 50% and the pKi [3] was 6.14. For the same compound, the pIC50 [4] was 5.87, the inhibition [5] was less than 50% and the inhibition [6] was less than 50%. The inhibition [7] was less than 50% and the Activity [8] was “inactive”.

`Cc1nc2cc(-c3ccc(OS(=O)(=O)C(F)(F)F)c(C#N)c3)ccc2s1` gave an inhibition [1] of less than 50%, an inhibition [2] of less than 50% and a pKi [3] of 6.06. It also gave a pIC50 [4] of 5.11, an inhibition [5] of less than 50% and an inhibition [6] of less than 50%. For the same compound, the inhibition [7] was less than 50% and the Activity [8] was “inactive”.

Compound `Cc1nc2cc(-c3cccc(C#N)c3)ccc2s1` has an inhibition [1] of less than 50%, an inhibition [2] of less than 50% and an inhibition [5] of less than 50%. The inhibition [6] was less than 50%, the inhibition [7] was less than 50% and the Activity [8] was “inactive”.

`Cc1nc2cc(-c3ccc(OCc4ccccc4)c(C#N)c3)ccc2s1` gave an inhibition [1] of less than 50%, an inhibition [2] of less than 50% and a pKi [3] of 5.15. It also gave a pIC50 [4] of less than 5.00, an inhibition [5] of less than 50% and an inhibition [6] of less than 50%. The inhibition [7] was less than 50% and the Activity [8] was “inactive”.

With `Cc1ccc2ccc(-c3ccc(O)c(C#N)c3)cc2n1` the inhibition [1] was less than 50%, the inhibition [2] was less than 50% and the pKi [3] was less than 5.00. It also gave a pIC50 [4] of less than 5.00, an inhibition [5] of less than 50% and an inhibition [6] of less than 50%. The inhibition [7] was less than 50% and the Activity [8] was “inactive”.

With `Cc1nc2cc(-c3ccc(-c4ccc(F)cc4)c(C#N)c3)ccc2s1` the inhibition [1] was less than 50%, the inhibition [2] was less than 50% and the pKi [3] was 5.33. It also gave a pIC50 [4] of less than 5.00, an inhibition [5] of less than 50% and an inhibition [6] of less than 50%. For the same compound, the inhibition [7] was less than 50% and the Activity [8] was “inactive”.

`Cc1ccc2ccc(-c3ccc(-c4ccc(F)cc4)c(C#N)c3)cc2n1` showed an inhibition [1] of less than 50%, an inhibition [2] of less than 50% and a pKi [3] of 7.19. The pIC50 [4] was 6.16, the inhibition [5] was less than 50% and the inhibition [6] was less than 50%. The inhibition [7] was less than 50% and the Activity [8] was “inactive”.

`Cc1ccc2ccc(-c3ccc(Cl)cc3C#N)cc2n1` showed an inhibition [1] of less than 50%, an inhibition [2] of less than 50% and a pKi [3] of 5.33. The pIC50 [4] was 5.04, the inhibition [5] was less than 50% and the inhibition [6] was less than 50%. For the same compound, the inhibition [7] was less than 50% and the Activity [8] was “inactive”.

`Cc1ccc2ccc(-c3cnc(Cl)c(C#N)c3)cc2n1` was tested, and the inhibition [1] was less than 50%, the inhibition [2] was less than 50% and the inhibition [9] was 50%. It also gave a pKi [3] of less than 5.00, a pIC50 [4] of 5.48 and an inhibition [5] of less than 50%. The inhibition [6] was less than 50%, the inhibition [7] was less than 50% and the Activity [8] was “inactive”.

`Cc1cccc(C#Cc2cncc(C#N)c2)n1` was tested, and the inhibition [1] was less than 50%, the inhibition [2] was less than 50% and the pKi [3] was 8.82. The pIC50 [4] was 7.89, the inhibition [5] was less than 50% and the inhibition [6] was less than 50%. For the same compound, the inhibition [7] was less than 50% and the Activity [8] was “inactive”.
